One data set has as its system VCaP cells. Also noted: species or system chicken. The settings on record: in vivo, 25 mg/kg.
For data set [1], the target named is T1, ERG protein in HUVEC cells (Homo sapiens, UniProt P11308).
T1 sequence (P11308 1-479): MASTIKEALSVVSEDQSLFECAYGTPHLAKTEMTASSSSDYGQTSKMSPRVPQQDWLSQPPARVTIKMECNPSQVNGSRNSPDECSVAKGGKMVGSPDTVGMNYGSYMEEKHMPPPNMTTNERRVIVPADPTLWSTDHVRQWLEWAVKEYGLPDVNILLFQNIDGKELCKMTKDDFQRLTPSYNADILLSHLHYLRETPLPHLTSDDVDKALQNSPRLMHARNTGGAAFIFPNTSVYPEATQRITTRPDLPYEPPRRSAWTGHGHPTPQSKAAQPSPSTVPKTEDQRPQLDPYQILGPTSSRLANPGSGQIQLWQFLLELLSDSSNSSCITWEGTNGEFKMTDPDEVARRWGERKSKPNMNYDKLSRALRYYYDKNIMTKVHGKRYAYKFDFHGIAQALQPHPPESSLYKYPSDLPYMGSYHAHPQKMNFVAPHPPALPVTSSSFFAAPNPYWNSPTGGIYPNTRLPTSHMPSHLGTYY
The data set can be described thus: Cellular thermal shift assay. The format is cell-based.

The test system of data set [2] is ERG recruitment to chromatin. The data set can be described thus: ChIP and ChIP-seq in VCaP cells. The format is cell-based. In outline:
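VCaP cells were exposed to 50 μM test compound or mutant control peptide for 12 h. Cells were cross-linked in 1% formaldehyde for 10 min, quenched with glycine, and sonicated to ~200 bp fragments. Chromatin from 5×10^6 cells was incubated with antibody overnight at 4°C, and crosslinks were reversed at 67°C for 4–5 h. ChIP-seq ERG signal was normalized and taken at summits of 4th-quartile peaks (mutant-control sample), ±400 bp.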

For a further data set, the system named is VCaP xenografts. The data set is described as follows: VCaP xenograft mouse model. The format is in vivo, mice. The settings on record: 25 mg/kg, IP-Western blot, compared to mutant peptide. In outline: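 Mice carried VCaP xenografts staged for three weeks, with 10 per group. Test compound or mutant control peptide was given IP at 25 mg/kg daily. Tumors were collected 24 h after the final dose and lysed in MOPS pH 7.0 buffer with phosphatase and protease inhibitors. For IP-Western, 0.5–1.0 mg lysate was precleared, incubated with 2 μg anti-ERG at 4°C for 4 h, then with protein A/G beads overnight, and immunoblotted.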
A general note: A western blot detects proteins with antibodies after separation by electrophoresis.

The target of another data set is T2, ERG:DNA-PKcs interaction (Homo sapiens, UniProt P11308).
T2 sequence (P11308 33-479 limits assumed): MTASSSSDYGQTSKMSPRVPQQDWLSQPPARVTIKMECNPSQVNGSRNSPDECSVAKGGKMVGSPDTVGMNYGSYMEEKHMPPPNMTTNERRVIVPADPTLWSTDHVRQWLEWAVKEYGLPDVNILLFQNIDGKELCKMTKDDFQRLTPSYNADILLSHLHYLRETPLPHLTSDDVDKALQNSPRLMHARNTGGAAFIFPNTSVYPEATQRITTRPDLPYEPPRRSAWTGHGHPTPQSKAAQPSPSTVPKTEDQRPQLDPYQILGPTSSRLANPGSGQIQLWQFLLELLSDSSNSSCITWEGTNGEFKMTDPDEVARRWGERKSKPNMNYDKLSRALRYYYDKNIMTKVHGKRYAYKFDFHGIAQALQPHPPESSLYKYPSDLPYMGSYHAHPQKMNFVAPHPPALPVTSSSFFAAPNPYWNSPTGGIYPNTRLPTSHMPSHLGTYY
The data set is described as follows: Co-immunoprecipitation from VCaP xenograft tumors after single dose. The format is in vivo, mice. As to conditions: single 25 mg/kg dose IP, three and six hours post injection, co-IP immunoblot.

The target of data set [3] is T3, ERG protein in VCaP cells (Homo sapiens, UniProt P11308).
T3 sequence (P11308 33-479 limits assumed): T2 sequence (P11308 33-479 limits assumed)
The data set is described as follows: Cellular thermal shift assay. The format is cell-based. The settings on record: 50°C, 3 hours treatment.

The target in the next data set is T4, ERG protein (Homo sapiens, UniProt P11308).
T4 sequence (P11308 1-479): T1 sequence (P11308 1-479)
The data set can be described thus: Biolayer interferometry. Background: BLI is a label-free optical method that tracks binding on a fibre tip over time.

In data set [4] the target is T3, ERG protein in VCaP cells. The format is cell-based.
Data set [5] concerns the target T5, ERG protein in RWPE1-ERG cells (Homo sapiens, UniProt P11308).
T5 sequence (P11308 33-479 limits assumed): T2 sequence (P11308 33-479 limits assumed)
The data set is described as follows: Immunoblot of ERG protein in RWPE1-ERG cells. The format is cell-based. As to conditions: even at 5 μM concentration.

Data set [6] concerns the target T6, ERG protein in PC3-ERG cells (Homo sapiens, UniProt P11308).
T6 sequence (P11308 1-479): T1 sequence (P11308 1-479)
The data set can be described thus: Immunoblot of ERG protein in PC3-ERG cells. The settings on record: even at 5 μM concentration. The format is cell-based.

The target in another data set is ERG_Y373A (Homo sapiens, UniProt P11308, Y373A). The data set can be described thus: biochemical.
The target of the next data set is T7, ERG:AR interaction (Homo sapiens, UniProt P11308).
T7 sequence (P11308 1-479): T1 sequence (P11308 1-479)
The data set is described as follows: In vitro peptide competitive pull-down, ERG:AR. The format is biochemical. As to conditions: cell-free, Halo-ERG and GST-AR, increasing peptide concentrations, immunoblot.

For the next data set, the target named is ERG:EBS DNA interaction (Homo sapiens, UniProt P11308).

Where a SMILES comes first, the peptide text is derived from it. Where no end group is shown, it is not given here. [ ]: non-standard residue; d: D form.

In general, Kd refers to a measure of binding affinity in units of concentration. A high value points to weaker binding. Take `CC(C)C[C@@H](NC(=O)[C@H]1CCCN1C(=O)[C@H]1CCCN1C(=O)[C@@H](Cc1ccc(O)cc1)NC(=O)[C@@H](CC(C)C)NC(=O)[C@@H](Cc1ccccc1)NC(=O)[C@H](N)[C@H](C)O)C(=O)O` [RI-EIP1] (H-[dT][dF][dL][dY][dP][dP][dL]-OH): in the data set with VCaP cells, the “ERG-mediated invasion in CAM” value is given as “blocked”. In [1], the “thermal shift of soluble ERG protein in HUVEC cells (CETSA)” value is recorded as “no clear thermal shift”. Also, the “average ERG ChIP-seq signal for 4th quartile peaks” value in data set [2] (50 μM, 12 hours, compared to mutant peptide) was “markedly reduced”. Besides, the “ERG and DNA-PKcs enrichment at ERG-regulated genomic loci (ChIP)” value in data set [2] (12 hours treatment) is “inhibited”. Moreover, in the data set on VCaP xenografts, the “ERG protein in VCaP xenograft tumors after 18 days treatment” value is “degradation of ERG protein”. Besides, the “ERG:DNA-PKcs interaction in xenograft tumors” value at ERG:DNA-PKcs interaction is reported as “blocked”. For the same molecule, in data set [3], the “solubility of ERG protein, isothermal dose-response” value is “increased in a dose-dependent fashion”. At ERG protein, binding was put at a Kd of 940 nM. Further, the “ERG protein half-life in the presence of cycloheximide” value in data set [4] is recorded as “significantly shortened”. In addition, in data set [5], the “effect on ERG protein in RWPE1-ERG cells” value is “destabilized”. Also, in data set [6], the “effect on ERG protein in PC3-ERG cells” value is recorded as “destabilized”.

With LPPYLFT [EIP1], the Kd on ERG protein was 600 nM; on ERG_Y373A it was more than 100 µM. Also, at ERG:AR interaction, the “disruption of direct ERG:AR interaction” value is recorded as “disrupted”. Besides, the “disruption of ERG:EBS DNA interaction” value at ERG:EBS DNA interaction is reported as “effectively disrupted”.

LSFGSLP [EIP2] returned a Kd at ERG protein of 1800 nM. Also, at ERG:AR interaction, the “disruption of direct ERG:AR interaction” value is “disrupted”.

On ERG protein, `CC(C)C[C@@H](NC(=O)[C@@H](CO)NC(=O)[C@@H](Cc1ccccc1)NC(=O)CNC(=O)[C@@H](CO)NC(=O)[C@@H](CC(C)C)NC(=O)[C@H]1CCCN1)C(=O)O` [RI-EIP2] (H-[dP][dL][dS]G[dF][dS][dL]-OH) had a Kd of 1280 nM. Besides, in data set [5], the “effect on ERG protein in RWPE1-ERG cells” value is on record as “destabilized”. Besides, in data set [6], the “effect on ERG protein in PC3-ERG cells” value is listed as “destabilized”.

These data come from article PMC5443258 (Cancer cell, 2017).
